Screens: PubChem, Broad Institute
The sample as a whole holds a higher share of hits than the screen did.
T_cruzi_HTS: inhibitors of intracellular Trypanosoma cruzi; intracellular Trypanosoma cruzi in host cells, plate reader; activity score (inhibition), % at 5.01 µM; 22,000 compounds, 4.9% hits; in the data active = activity score above about 55%; inconclusive = no clear call, values can overlap the other calls;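 note: parasites and compound incubated about four days before reading; 0% = median of neutral control wells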
A1_apoptosis_2: blocks A1, raising caspase activity; MEF A1-2A-BIM cells, caspase-Glo luminescence, 3 h; percent of clofoctol response, DMSO zero; caspase activation, % (no concentration beside the values); 24,000 tested, under 10 active; AID 2465; in the data active = caspase activation above about 5.9%; inconclusive = no clear call, values can overlap the other calls; inactive = below about 2.2%
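Test system – A1-2A-BIM-expressing MEF cells · Input – 2500 cells/well · Medium – RPMI-1640 growth medium with 10% FBS · Compound dosing – 50 nL pinned compound · Timing – 3 h compound exposure at 37 °C · Technique – Caspase-Glo luminescence (DEVD substrate) · Evaluation – Caspase-3/7 activity from luminescence increase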
INS-1E_ATP_HTS: rescue of cytokine-induced death in INS-1E beta cells; INS-1E cytokine-induced death, ATP luminescence, 48 h; normalised: neutral wells 0, positive control 100; protection from cytokine-induced ATP loss, % at 10 µM; 20,000 compounds, 0.1% hits;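 active = mean replicate protection from cytokine-induced ATP loss at least 50% and at least 75% of replicates each reaching 50%; inconclusive = meets only one of the two criteria, mean or replicate share; inactive = fails both the mean and replicate share criteria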
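Test system: INS-1E rat cells | Quantity: 8000 cells per well | Medium: Phenol-red-free RPMI with 5% fetal bovine serum | Reagent: Cytokine cocktail of IFN-γ, TNF-α and IL-1β | Doses: One compound concentration, pin transfer | Timing: 48 h co-treatment, 10 min post-lysis read | Technique: Luminescent ATP assay (CellTiter-Glo)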
An asterisk follows results filed as active; ? = inconclusive; . = not tested or not shown.

SMILES T_cruzi_HTS A1_apoptosis_2 INS-1E_ATP_HTS
O=C(O)CCCCCCC(=O)N/N=C/c1ccc(-c2cccc(Cl)c2)o1 3.8 . 21.7
C[C@@H]1CN([C@@H](C)CO)C(=O)c2cccc(NS(=O)(=O)c3ccc(Cl)cc3)c2O[C@@H]1CN(C)Cc1ccc(C(=O)Nc2ccccc2N)cc1 38.7 . 34.9
C[C@@H]1CCCCO[C@@H](CN(C)Cc2ccc(C(=O)Nc3ccccc3N)cc2)[C@@H](C)CN([C@H](C)CO)C(=O)c2cc(NS(=O)(=O)c3ccc(Cl)cc3)ccc2O1 77.6* -1.4 -5.2
C[C@@H]1CN([C@@H](C)CO)C(=O)c2cccc(NC(=O)CCCCCC(=O)Nc3ccccc3N)c2O[C@@H]1CN(C)Cc1ccccc1 19.3 . 23.8
CC(C)=CCC[C@@H](C)C/C=N/NC(=O)CCCCC(=O)NO 13.9 0.2 2.6
C[C@@H]1CN([C@H](C)CO)C(=O)c2cccc(NC(=O)Nc3ccccc3)c2O[C@H]1CN(C)Cc1ccc(C(F)(F)F)cc1 33.1 -0.2 -18.1
C[C@H]1CN([C@@H](C)CO)C(=O)Cc2cc(NC(=O)Cc3ccccc3)ccc2O[C@@H]1CN(C)Cc1ccc(Oc2ccccc2)cc1 63.0* . -29.8
Cc1ccc(S(=O)(=O)N(C)C[C@H]2Oc3ccc(NC(=O)CCN4CCOCC4)cc3C(=O)N([C@@H](C)CO)C[C@H]2C)cc1 -0.3 . -0.5
Cc1ccc(S(=O)(=O)N(C)C[C@@H]2Oc3ncc(-c4cccc(C(F)(F)F)c4)cc3C(=O)N([C@H](C)CO)C[C@@H]2C)cc1 61.0* -0.2 .
Cc1noc(C)c1S(=O)(=O)Nc1ccc2c(c1)C(=O)N([C@H](C)CO)C[C@H](C)[C@H](CN(C)Cc1ccc3c(c1)OCO3)O2 58.2* . -10.7
C[C@@H]1CN([C@@H](C)CO)C(=O)c2cc(NS(=O)(=O)c3ccc(Cl)cc3)ccc2O[C@@H]1CN(C)Cc1ccc(C(F)(F)F)cc1 83.6* -1.2 -31.0
C[C@@H]1CN([C@H](C)CO)C(=O)c2cc(N(C)C)ccc2O[C@@H]1CN(C)Cc1ccc(Cl)c(Cl)c1 20.9 -1.4 -5.9
C[C@H]1CN([C@@H](C)CO)C(=O)c2cc(N(C)C)ccc2O[C@H]1CN(C)Cc1ccc(-c2ccccc2)cc1 35.4 . -2.2
C[C@H](CO)N1C[C@H](C)[C@H](CN(C)Cc2ccc(-c3ccccc3)cc2)Oc2c(NC(=O)Nc3cccc4ccccc34)cccc2C1=O . 0.2 .
C[C@@H]1CN([C@H](C)CO)C(=O)c2cc(NC(=O)Nc3cccc4ccccc34)ccc2O[C@@H]1CN(C)Cc1ccc(C(F)(F)F)cc1 74.8* 0.0 -11.2
C[C@@H]1CN([C@H](C)CO)C(=O)c2cccc(NC(=O)NC3CCCCC3)c2O[C@H]1CN(C)Cc1ccc(-c2ccccc2)cc1 33.9 . -7.3
C[C@H](CO)N1C[C@H](C)[C@H](CN(C)C(=O)NC2CCCCC2)Oc2ncc(C#Cc3ccccc3)cc2C1=O 51.8 ? .
C[C@H](CO)N1C[C@H](C)[C@@H](CN(C)Cc2ccc(-c3ccccc3)cc2)Oc2c(NC(=O)CCCCCC(=O)Nc3ccccc3N)cccc2C1=O 75.2* 0.6 -4.1
C[C@@H]1CCCCO[C@@H](CN(C)Cc2ccc(C(F)(F)F)cc2)[C@@H](C)CN([C@@H](C)CO)C(=O)c2cc(NC(=O)Nc3ccc4c(c3)OCO4)ccc2O1 . -1.3 .
C[C@@H]1CN([C@H](C)CO)C(=O)Cc2cc(NC(=O)NC3CCCCC3)ccc2O[C@H]1CN(C)Cc1ccc(-c2ccccc2)cc1 75.0* . -26.9
O=C(N/N=C/c1cc(Br)cs1)c1ccccc1O -21.7 -5.6 -32.7
C[C@@H]1CN([C@H](C)CO)C(=O)c2cccc(NC(=O)CCCCCC(=O)Nc3ccccc3N)c2O[C@@H]1CN(C)Cc1ccc(Oc2ccccc2)cc1 15.0 1.0 16.7
COc1ccc(NC(=O)Nc2ccc3c(c2)C(=O)N([C@@H](C)CO)C[C@H](C)[C@@H](CN(C)C(=O)NC(C)C)O3)cc1 -20.0 . 6.8
COc1ccc(S(=O)(=O)Nc2ccc3c(c2)C(=O)N([C@@H](C)CO)C[C@H](C)[C@@H](CN(C)Cc2ccc(Cl)c(Cl)c2)OCCCC[C@@H](C)O3)cc1 . 0.0 .
COc1ccc(S(=O)(=O)N(C)C[C@H]2OCCCC[C@H](C)Oc3ccc(NC(=O)Nc4cccc5ccccc45)cc3C(=O)N([C@@H](C)CO)C[C@H]2C)cc1 . 2.2 .
SMILES T_cruzi_HTS A1_apoptosis_2 INS-1E_ATP_HTS
C[C@@H]1CN([C@H](C)CO)C(=O)c2cccc(NC(=O)Nc3ccc(C(F)(F)F)cc3)c2O[C@@H]1CN(C)Cc1ccc(Oc2ccccc2)cc1 79.1* . -53.9
Cc1ccc(S(=O)(=O)Nc2ccc3c(c2)C(=O)N([C@@H](C)CO)C[C@H](C)[C@H](CN(C)C)O3)cc1 -7.5 -0.6 -30.7
C[C@@H]1CN([C@H](C)CO)C(=O)Cc2cc(NC(=O)Cc3ccccc3)ccc2O[C@H]1CN(C)Cc1ccc(C(F)(F)F)cc1 70.3* -1.5 -5.0
C[C@@H]1CN([C@@H](C)CO)C(=O)Cc2cc(NS(=O)(=O)c3ccc(Cl)cc3)ccc2O[C@@H]1CN(C)S(=O)(=O)c1ccc(Cl)cc1 67.0* . -5.0
C[C@H](CO)N1C[C@H](C)[C@H](CN(C)S(=O)(=O)c2ccc(Cl)cc2)Oc2ccc(NS(=O)(=O)c3ccc(F)cc3)cc2CC1=O 21.5 . -5.8
C[C@@H]1CN([C@@H](C)CO)C(=O)c2cc(NC(=O)CCC(F)(F)F)ccc2O[C@@H](C)CCCCO[C@H]1CN(C)C(=O)Cc1ccccc1 . 2.4 .
Cc1ccc(S(=O)(=O)Nc2ccc3c(c2)C(=O)N([C@H](C)CO)C[C@H](C)[C@H](CN(C)C(=O)Nc2c(C)noc2C)O3)cc1 -4.1 . -1.5
C[C@@H]1CN([C@@H](C)CO)C(=O)Cc2cc(NC(=O)Nc3ccc(F)cc3)ccc2O[C@@H]1CN(C)Cc1ccc(Oc2ccccc2)cc1 75.0* . 0.4
COC(=O)CCCCCCC(=O)N/N=C/c1nc[nH]c1C -8.8 0.5 11.4
COc1ccc(S(=O)(=O)N(C)C[C@@H]2Oc3ncc(C#Cc4ccc(OC)c(OC)c4)cc3C(=O)N([C@H](C)CO)C[C@@H]2C)cc1 42.9 -1.4 .
C[C@@H]1CN([C@H](C)CO)C(=O)Cc2cc(NS(=O)(=O)c3ccc(F)cc3)ccc2O[C@H]1CN(C)Cc1ccc(-c2ccccc2)cc1 62.1* . -13.2
O=C(N/N=C/c1cccc(Oc2ccccc2)c1)c1ccccn1 5.6 . 10.1
C[C@H]1CN([C@@H](C)CO)C(=O)c2cccc(NC(=O)Nc3ccc(C(F)(F)F)cc3)c2O[C@H]1CN(C)Cc1ccc(Oc2ccccc2)cc1 68.7* -1.8 -76.6
